Assay results published in ChEMBL document CHEMBL4024779, “Novel Terminal Bipheny-Based Diapophytoene Desaturases (CrtN) Inhibitors as Anti-MRSA/VISR/LRSA Agents with Reduced hERG Activity” (J Med Chem, 2018).
Positions count from the first letter of the chain named. Calls of active or inactive are those of the source. The rule behind the calls is not given here.

What was measured:
[1] = molecular target: T1, 4,4'-diapophytoene desaturase (4,4'-diaponeurosporene-forming) (Staphylococcus aureus (strain MW2), UniProt Q8NUQ6); experiment: Inhibition of CrtN in methicillin-resistant Staphylococcus aureus USA400 MW2 assessed as reduction in staphyloxanthin levels after 48 hrs by spectrophotometric method-based pigment inhibition assay; design: species or system Staphylococcus aureus subsp. aureus MW2
T1 sequence (Q8NUQ6 whole entry): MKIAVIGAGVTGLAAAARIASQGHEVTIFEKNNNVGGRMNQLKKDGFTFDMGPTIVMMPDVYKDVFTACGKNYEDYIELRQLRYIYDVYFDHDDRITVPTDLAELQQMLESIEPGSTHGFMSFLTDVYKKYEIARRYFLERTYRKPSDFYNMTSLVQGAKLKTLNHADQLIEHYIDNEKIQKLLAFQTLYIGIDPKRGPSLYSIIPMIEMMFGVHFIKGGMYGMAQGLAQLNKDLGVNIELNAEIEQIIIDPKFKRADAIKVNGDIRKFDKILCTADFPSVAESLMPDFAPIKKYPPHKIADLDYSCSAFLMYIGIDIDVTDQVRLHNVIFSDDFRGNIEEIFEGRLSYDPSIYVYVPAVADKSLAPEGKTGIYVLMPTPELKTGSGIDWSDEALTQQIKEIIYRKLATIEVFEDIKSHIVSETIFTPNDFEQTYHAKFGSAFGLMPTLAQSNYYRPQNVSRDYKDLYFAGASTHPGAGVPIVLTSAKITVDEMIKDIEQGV

[2] = molecular target: T2, 4,4'-diapophytoene desaturase (4,4'-diaponeurosporene-forming) (Staphylococcus aureus (strain USA300), UniProt Q2FDU6); experiment: Inhibition of CrtN in methicillin-resistant Staphylococcus aureus LAC USA300 assessed as reduction in staphyloxanthin levels after 48 hrs by spectrophotometric method-based pigment inhibition assay
T2 sequence (Q2FDU6 whole entry): T1 sequence (Q8NUQ6 whole entry) with Q500R

[3] = Cytotoxicity against HEK293 cells after 43 hrs by Alamar blue dye-based fluorescence assay; type: cell-based; conditions: human
[4] = tested on: Liver; experiment: In-vitro intrinsic clearance in human liver microsomes at 2 uM after 60 mins in presence of NADPH by LC-MS/MS method; type: ADME, microsome; conditions: 1 h
[5] = tested on: Nannizzia gypsea; experiment: In vitro antifungal activity against Microsporum gypseum after 7 days by serial dilution method; type: functional; conditions: 168 h
[6] = tested on: Trichophyton verrucosum; experiment: In vitro antifungal activity against Trichophyton verrucosum after 7 days by serial dilution method; type: functional; conditions: 168 h
[7] = tested on: Staphylococcus aureus; experiment: Antibacterial activity against Staphylococcus aureus Newman assessed as change in bacterial growth at 0.2 mM […]; type: functional
[8] = tested on: Staphylococcus aureus; experiment: Antibacterial activity against methicillin-resistant Staphylococcus aureus NRS271 assessed as change in bacterial growth at 0.2 mM […]; type: functional
[9] = tested on: Staphylococcus aureus; experiment: Chemo-sensitization activity in non-pigmented Staphylococcus aureus Newman assessed as increase in H2O2-induced bacterial death by measuring survival rate at 1 uM pre-incubated for 24 hrs followed by H2O2 addition measured after 30 mins by serial dilution method (reference value: 33.3%); type: functional
How it was run: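 S. aureus Newman was pre-incubated with 1 µM compound, with N-acetylcysteine as antioxidant control, or mock-treated. Cells were then exposed to 1.5% H2O2. Percent bacterial survival was compared with the mock-treated culture.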

[10] = tested on: Staphylococcus aureus; experiment: In vivo anti-virulence activity against Staphylococcus aureus Newman infected in BALB/c mouse model assessed as reduction in bacterial load in kidneys at 0.1 mg bid for 4.5 days administered intraperitoneally 24 hrs prior to infection by serial dilution method; type: functional, organism-based
How it was run: (§1)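 Mice (n=10 per group) got 2.3 × 10^7 CFU S. aureus Newman by retro-orbital injection. Compound was given intraperitoneally b.i.d., either 24 h before infection (4.5 d) or 6 h after infection (3.5 d). Mice were sacrificed after 4.5 d and CFU counted in kidneys and hearts. Groups were compared by two-tailed Mann-Whitney test.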

[11] = tested on: Staphylococcus aureus; experiment: In vivo anti-virulence activity against Staphylococcus aureus Newman infected in BALB/c mouse model assessed as reduction in bacterial load in kidneys at 0.1 mg bid for 3.5 days administered intraperitoneally 6 hrs post infection by serial dilution method; type: functional, organism-based; how it was run: as §1
[12] = tested on: Staphylococcus aureus; experiment: In vivo anti-virulence activity against Staphylococcus aureus Newman infected in BALB/c mouse model assessed as reduction in bacterial load in heart at 0.4 mg bid for 4.5 days administered intraperitoneally 24 hrs prior to infection by serial dilution method; type: functional, organism-based; how it was run: as §1
[13] = tested on: Staphylococcus aureus; experiment: In vivo anti-virulence activity against Staphylococcus aureus Newman infected in BALB/c mouse model assessed as reduction in bacterial load in heart at 0.1 mg bid for 4.5 days administered intraperitoneally 24 hrs prior to infection by serial dilution method; type: functional, organism-based; how it was run: as §1
[14] = tested on: Staphylococcus aureus; experiment: In vivo anti-virulence activity against Staphylococcus aureus Newman infected in BALB/c mouse model assessed as reduction in bacterial load in heart at 0.1 mg bid for 3.5 days administered intraperitoneally 6 hrs post infection by serial dilution method; type: functional, organism-based; how it was run: as §1
[15] = tested on: Staphylococcus aureus; experiment: In vivo anti-virulence activity against methicillin-resistant Staphylococcus aureus Mu50 infected in BALB/c mouse model assessed as reduction in bacterial load in kidneys at 0.4 mg bid for 4.5 days administered intraperitoneally 24 hrs prior to infection by serial dilution method; type: functional; design: scale not given: the % may be the effect or the level left
How it was run: (§2)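 Mice (n=10 per group) infected retro-orbitally with S. aureus Mu50 (1.1 × 10^9 or 1.3 × 10^9 CFU) or NRS271 (2.3 × 10^8 CFU). Compound given i.p. b.i.d., either 6 h after infection for 3.5 d or 24 h before infection for 4.5 d. Mice killed after 4.5 d; log10 CFU per organ counted in kidneys and hearts. Two-tailed Mann−Whitney test.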

[16] = tested on: Staphylococcus aureus; experiment: In vivo anti-virulence activity against methicillin-resistant Staphylococcus aureus Mu50 infected in BALB/c mouse model assessed as reduction in bacterial load in kidneys at 0.1 mg bid for 3.5 days administered intraperitoneally 6 hrs post infection by serial dilution method; type: functional; design: scale not given: the % may be the effect or the level left; how it was run: as §2
[17] = tested on: Staphylococcus aureus; experiment: In vivo anti-virulence activity against methicillin-resistant Staphylococcus aureus NRS271 infected in BALB/c mouse model assessed as reduction in bacterial load in heart at 0.4 mg bid for 4.5 days administered intraperitoneally 24 hrs prior to infection by serial dilution method; type: functional; design: scale not given: the % may be the effect or the level left; how it was run: as §2
[18] = tested on: Staphylococcus aureus; experiment: In vivo anti-virulence activity against methicillin-resistant Staphylococcus aureus NRS271 infected in BALB/c mouse model assessed as reduction in bacterial load in heart at 0.4 mg bid for 3.5 days administered intraperitoneally 6 hrs post infection by serial dilution method; type: functional; design: scale not given: the % may be the effect or the level left; how it was run: as §2
[19] = tested on: Staphylococcus aureus; experiment: Antibacterial activity against Staphylococcus aureus Newman derived after 12 passage by broth dilution method; type: functional

Compound | IC50 [1] [nM] | IC50 [2] [nM] | CC50 at 43 h [3] [nM] | CLH [4] [µL/min/mg] | MIC80 [5] [µg/mL] | MIC80 [6] [µg/mL] | Activity [7] | Activity [8] | survival at 1 µM [9] [%] | Activity [10] | Activity [11] | Activity [12] | Activity [13] | Activity [14] | Activity [15] [%] | Activity [16] [%] | Activity [17] [%] | Activity [18] [%] | IC90 [19] [nM] | Activity [9]
CN(C/C=C/c1ccc(-c2ccccc2)cc1)Cc1coc2ccccc12.Cl | 7.9 | 1.9 | 48100 | 1230 | 32 | > 64 | inactive | inactive | 3 | Active | Active | Active | Active | Active | >95 | >95 | >95 | >95 | 1.8 | –
CN(C/C=C/c1ccc(-c2ccccc2)cc1)Cc1cccc2cc[nH]c12.Cl | 8 | 4 | 26500 | 20 | > 64 | > 64 | inactive | inactive | – | inactive | inactive | inactive | inactive | inactive | >95 | >95 | >95 | >95 | 2.6 | Active
